Results on eight compounds are retold here after ChEMBL document CHEMBL1140549, “Rational design of N-alkyl derivatives of 2-amino-2-deoxy-d-glucitol-6P as antifungal agents” (Bioorg Med Chem Lett, 2007).

The target in series [1] is Glucose-6-phosphate isomerase (Saccharomyces cerevisiae S288c) (UniProt P12709). The series can be described thus: Inhibition of yeast phosphoglucose isomerase upto 20 mM.
Series [2] concerns Saccharomyces cerevisiae. The experiment in a line: Antimicrobial activity against Saccharomyces cerevisiae AD by serial dilution microplate method. It is filed as functional. In a few lines:
(§1)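 Saccharomyces cerevisiae AD lacks the seven genes for the main drug-exporting membrane proteins. ADCDR1 is AD transformed with a plasmid carrying the gene for Candida albicans Cdr1p drug exporter. MIC was read by serial dilution in microplates.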

For series [3], the system named is Nakaseomyces glabratus. The series can be described thus: Antifungal activity against Candida glabrata by serial dilution microplate method. It is filed as functional.
Series [4] can be described thus: Inhibition of Candida albicans glucosamine-6P synthase by Elson-Morgan method. In a few lines:
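Enzyme was Candida albicans GlcN-6P synthase purified to near homogeneity. Reactions ran in 25 mM phosphate buffer, pH 6.9, with 1 mM EDTA and 1 mM DTT, D-Fru-6P (0.5–7.5 mM) and L-glutamine (0.625–10 mM), plus inhibitor. Product was measured by a modified Elson–Morgan method. IC50 and Ki are means of three experiments, with SD.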

Series [5] relates to Candida tropicalis. The series can be described thus: Antifungal activity against Candida tropicalis by serial dilution microplate method. The format is functional.
Series [6] concerns Saccharomyces cerevisiae. The experiment in a line: Antimicrobial activity against Saccharomyces cerevisiae ADCDR1 by serial dilution microplate method. The format is functional. In a few lines: as §1
Series [7] concerns Candida albicans. The experiment in a line: Drug uptake in Candida albicans assessed as uptake rate per mg dry weight. The format is ADME, organism-based. The following applies: in vivo.
Series [8] has as its system Candida albicans. The experiment in a line: Antifungal activity against Candida albicans by serial dilution microplate method. It is filed as functional.

Values after ≈ are worked out from the molar mass of the structure shown. Active and inactive are the calls of the source. The rule behind the calls is not given here.

Glucose-6-phosphate isomerase (Saccharomyces cerevisiae S288c), sequence (P12709 whole entry): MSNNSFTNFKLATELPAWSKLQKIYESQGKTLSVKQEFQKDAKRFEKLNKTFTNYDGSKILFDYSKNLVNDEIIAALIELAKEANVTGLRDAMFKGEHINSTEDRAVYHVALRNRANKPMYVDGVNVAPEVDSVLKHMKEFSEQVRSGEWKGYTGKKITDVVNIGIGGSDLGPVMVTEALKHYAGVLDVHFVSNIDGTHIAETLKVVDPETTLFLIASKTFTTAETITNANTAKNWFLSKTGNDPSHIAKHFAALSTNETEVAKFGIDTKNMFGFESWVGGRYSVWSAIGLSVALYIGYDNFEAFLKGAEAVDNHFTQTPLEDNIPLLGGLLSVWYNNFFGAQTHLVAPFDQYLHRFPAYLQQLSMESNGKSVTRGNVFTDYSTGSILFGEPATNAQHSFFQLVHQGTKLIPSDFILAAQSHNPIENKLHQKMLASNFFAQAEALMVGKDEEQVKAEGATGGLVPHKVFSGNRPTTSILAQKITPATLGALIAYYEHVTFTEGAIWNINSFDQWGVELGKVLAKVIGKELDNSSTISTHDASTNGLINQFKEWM

One may read the MIC as the least concentration at which growth counts as inhibited. The low end stands for inhibition by little substance, the high end for a need for much substance. One may read the IC50 as the point on the concentration scale where inhibition reaches its midpoint. Low values mean inhibition by little substance, high ones a need for much substance. Broadly, the Ki is a dissociation constant, usually derived from enzyme kinetics or from competition with a known ligand. Higher therefore signals lower affinity. `CCN(CC)[C@@H](CO)[C@@H](O)[C@H](O)[C@H](O)COP(=O)(O)O`: in series [1], the outcome was inactive. Moreover, the minimum inhibitory concentration (MIC) in series [2] came to 310 µg/mL (≈ 977 µM); in series [3], 625 µg/mL (≈ 1970 µM); in series [5], 625 µg/mL (≈ 1970 µM); in series [6], 310 µg/mL (≈ 977 µM); in series [8], 310 µg/mL (≈ 977 µM). This compound also came in with a half-maximal inhibitory concentration (IC50) in series [4] of 40 µM. Further, the inhibitory constant (Ki) in series [4] stood at 8 µM. Further, the Drug uptake in series [7] came out at 3.9 nmol/mg/min.

In the case of `N[C@@H](CO)[C@@H](O)[C@H](O)[C@H](O)COP(=O)(O)O`, the outcome in series [1] was inactive. Further, the MIC in series [2] was 5000 µg/mL (≈ 19100 µM); in series [3], 10000 µg/mL (≈ 38300 µM); in series [5], 10000 µg/mL (≈ 38300 µM); in series [6], 5000 µg/mL (≈ 19100 µM); in series [8] it was 5000 µg/mL (≈ 19100 µM). In series [4], the IC50 worked out at 230 µM. This compound also had a Ki in series [4] of 35 µM. The Drug uptake in series [7] is 1.1 nmol/mg/min.

As for `CCN[C@@H](CO)[C@@H](O)[C@H](O)[C@H](O)COP(=O)(O)O`, the outcome in series [1] was inactive. Further, the MIC came to 2500 µg/mL (≈ 8640 µM) in series [2]; 2500 µg/mL (≈ 8640 µM) in series [3]; 2500 µg/mL (≈ 8640 µM) in series [5]; 2500 µg/mL (≈ 8640 µM) in series [6]; 1250 µg/mL (≈ 4320 µM) in series [8]. In addition, in series [4], the concentration for half-maximal inhibition (IC50) stood at 180 µM. In series [4], this compound displayed an inhibition constant (Ki) of 26 µM. Further, the Drug uptake in series [7] amounted to 2.9 nmol/mg/min.

As for `OC(Cn1cncn1)(Cn1cncn1)c1ccc(F)cc1F` [FLUCONAZOLE], the minimum inhibitory concentration (MIC) came to 4 µg/mL (≈ 13.1 µM) in series [2]; 16 µg/mL (≈ 52.2 µM) in series [3]; 16 µg/mL (≈ 52.2 µM) in series [5]; 32 µg/mL (≈ 104 µM) in series [6]; 8 µg/mL (≈ 26.1 µM) in series [8].

Regarding `CCCCCCN[C@@H](CO)[C@@H](O)[C@H](O)[C@H](O)COP(=O)(O)O`, the result in series [1] was inactive. The minimum inhibitory concentration (MIC) in series [2] was 310 µg/mL (≈ 898 µM); in series [3], 625 µg/mL (≈ 1810 µM); in series [5], 310 µg/mL (≈ 898 µM); in series [6] it was 310 µg/mL (≈ 898 µM); in series [8] it was 625 µg/mL (≈ 1810 µM). Besides, in series [4], the IC50 was found to be 290 µM. In series [4], this compound gave a Ki of 49 µM. In addition, the Drug uptake in series [7] is given as 4.8 nmol/mg/min.

As to `CCCN(CCC)[C@@H](CO)[C@@H](O)[C@H](O)[C@H](O)COP(=O)(O)O`, the result in series [1] was inactive. For the same compound, the MIC in series [2] was 80 µg/mL (≈ 232 µM); in series [3], 625 µg/mL (≈ 1810 µM); in series [5] it was 625 µg/mL (≈ 1810 µM); in series [6], 160 µg/mL (≈ 463 µM); in series [8], 160 µg/mL (≈ 463 µM). Besides, the IC50 in series [4] stood at 52 µM. The compound further showed a Ki in series [4] of 10 µM. Besides, in series [7], the Drug uptake was determined as 4.7 nmol/mg/min.

As for `CCCCN[C@@H](CO)[C@@H](O)[C@H](O)[C@H](O)COP(=O)(O)O`, the result in series [1] was inactive. Besides, the MIC in series [2] was determined as 1250 µg/mL (≈ 3940 µM); in series [3], 1250 µg/mL (≈ 3940 µM); in series [5], 1250 µg/mL (≈ 3940 µM); in series [6], 1250 µg/mL (≈ 3940 µM); in series [8], 625 µg/mL (≈ 1970 µM). The compound also displayed a half-inhibitory concentration (IC50) in series [4] of 115 µM. In series [4], this compound showed a Ki of 20 µM. Besides, the Drug uptake in series [7] is listed as 3.4 nmol/mg/min.

For the compound `CCCCN(CCCC)[C@@H](CO)[C@@H](O)[C@H](O)[C@H](O)COP(=O)(O)O`, the result in series [1] was inactive. Besides, the MIC amounted to 1250 µg/mL (≈ 3350 µM) in series [2]; 1250 µg/mL (≈ 3350 µM) in series [3]; 2500 µg/mL (≈ 6700 µM) in series [5]; 1250 µg/mL (≈ 3350 µM) in series [6]; 312 µg/mL (≈ 836 µM) in series [8]. The compound also registered a half-maximal inhibitory concentration (IC50) in series [4] of 82 µM. Also, the affinity in series [4], expressed as Ki, was 12 µM. Further, the Drug uptake in series [7] is reported as 5 nmol/mg/min.
